Results taken from ChEMBL document CHEMBL3046321, “Preparation of achiral and chiral (E)-enaminopyran-2,4-diones and their phytotoxic activity” (2009).

Columns and labels:
[1] = test system: Cucumis sativus; assay: Phytotoxic activity against Cucumis sativus (cucumber)seeds assessed as inhibition of radicle growth at 10^-3 mol/l at 25 degC after 72 hr by filter-paper based radicle elongation assay; type: functional
Method in brief: (§1)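 Test compounds suspended and sonicated 5 min. Aliquots of 4 mL wetted two sheets of filter paper in glass Petri dishes, with 20 seeds per dish. Tested at 10⁻⁴ and 10⁻³ mol L⁻¹. Incubated 72 h at 25 °C under fluorescent light. Radicle length measured and germination recorded (radicle ≥1 mm). Completely randomized design, five replications. Results as % radicle growth inhibition vs untreated controls; Tukey's test, P 0.05.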

[2] = test system: Cucumis sativus; assay: Phytotoxic activity against Cucumis sativus (cucumber)seeds assessed as inhibition of radicle growth at 10^-4 mol/l at 25 degC after 72 hr by filter-paper based radicle elongation assay; type: functional; method in brief: as §1
[3] = test system: Sorghum bicolor; assay: Phytotoxic activity against Sorghum bicolor seeds assessed as inhibition of radicle growth at 10^-3 mol/l at 25 degC after 72 hr by filter-paper based radicle elongation assay; type: functional; method in brief: as §1
[4] = test system: Sorghum bicolor; assay: Phytotoxic activity against Sorghum bicolor seeds assessed as inhibition of radicle growth at 10^-4 mol/l at 25 degC after 72 hr by filter-paper based radicle elongation assay; type: functional; method in brief: as §1
[5] = test system: Urochloa decumbens; assay: Phytotoxicity against Urochloa decumbens pregerminated seeds assessed as inhibition of root biomass development at 5x10'-4 mol/l at 28 degC after 24 to 48 hr by sand based radicle elongation assay; type: functional
[6] = test system: Ipomoea grandifolia; assay: Phytotoxicity against Ipomoea grandifolia pre-germinated seeds assessed as inhibition of aerial parts development at 5x10'-4 mol/l at 28 degC after 24 to 48 hr by sand based radicle elongation assay; type: functional
[7] = test system: Ipomoea grandifolia; assay: Phytotoxicity against Ipomoea grandifolia pre-germinated seeds assessed as inhibition of root biomass development at 5x10'-4 mol/l at 28 degC after 24 to 48 hr by sand based radicle elongation assay; type: functional
[8] = test system: Urochloa decumbens; assay: Phytotoxicity against Urochloa decumbens seeds assessed as inhibition of aerial parts development at 5x10'-5 mol/kg measured at 21 days after seed sowing by green house trials; type: functional
[9] = test system: Urochloa decumbens; assay: Phytotoxicity against Urochloa decumbens seeds assessed as inhibition of root biomass development at 5x10'-5 mol/kg measured at 21 days after seed sowing by green house trials; type: functional
[10] = test system: Ipomoea grandifolia; assay: Phytotoxicity against Ipomoea grandifolia seeds assessed as inhibition of aerial parts development at 5x10'-5 mol/kg measured at 21 days after seed sowing by green house trials; type: functional
[11] = test system: Urochloa decumbens; assay: Phytotoxicity against Urochloa decumbens pregerminated seeds assessed as inhibition of aerial parts development at 5x10'-4 mol/l at 28 degC after 24 to 48 hr by sand based radicle elongation assay; type: functional
[12] = test system: Ipomoea grandifolia; assay: Phytotoxicity against Ipomoea grandifolia seeds assessed as inhibition of root biomass development at […] measured at 21 days after seed sowing by green house trials
[13] = test system: Urochloa decumbens; assay: Stimulation of aerial parts development in Urochloa decumbens pregerminated seeds at 5x10'-4 mol/l at 28 degC after 24 to 48 hr by sand based radicle elongation assay; type: functional
[14] = test system: Urochloa decumbens; assay: Stimulation of root biomass development in Urochloa decumbens pregerminated seeds at 5x10'-4 mol/l at 28 degC after 24 to 48 hr by sand based radicle elongation assay; type: functional

Row | Structure (SMILES) | inhibition at 1000 µM [1] | inhibition at 100 µM [2] | inhibition at 1000 µM [3] | inhibition at 100 µM [4] | inhibition at 500 µM [5] | inhibition at 500 µM [6] | inhibition at 500 µM [7] | inhibition (INH) [8] | inhibition (INH) [9] | inhibition (INH) [10] | inhibition at 500 µM [11] | inhibition (INH) [12] | Activity [13] | Activity [14]
1 | CC1=CC(=O)/C(=C(/C)Nc2ccccc2)C(=O)O1 | 81.1% | -10.4% | 62% | 7.2% |  |  |  |  |  |  |  |  |  | 
2 | CC1=CC(=O)/C(=C(/C)Nc2cc([N+](=O)[O-])ccc2O)C(=O)O1 | 58.1% | -12.4% | 55.6% | 3.9% | 15% | 76% | 81% | 15% | 15.3% | 78.9% | 15% | 79.9% |  | 
3 | CCCN/C(C)=C1\C(=O)C=C(C)OC1=O | 46.2% | -15.7% | 75.4% | 19.9% |  |  |  |  |  |  |  |  |  | 
4 | COc1ccc(N/C(C)=C2\C(=O)C=C(C)OC2=O)cc1 | 33.4% | 1.4% | 48.2% | 28.4% |  |  |  |  |  |  |  |  |  | 
5 | CC[C@H](C)N/C(C)=C1\C(=O)C=C(C)OC1=O | 87.5% | 15% | 79.3% | 46.2% | 66% | 84% | 81% | 70.8% | 65.5% | 84.4% | 71% | 83% |  | 
6 | COC(=O)[C@H](C)N/C(C)=C1\C(=O)C=C(C)OC1=O | 76.3% | -0.3% | 71.7% | 21.6% | 46% | 57% | 62% | 33.3% | 43.4% | 56.9% | 33% | 61.7% |  | 
7 | COC(=O)[C@H](Cc1ccccc1)N/C(C)=C1\C(=O)C=C(C)OC1=O | 63.1% | 2.1% | 24.4% | -10.8% |  |  |  |  |  |  |  |  |  | 
8 | CC1=CC(=O)/C(=C(/C)NNc2ccc([N+](=O)[O-])cc2[N+](=O)[O-])C(=O)O1 | 77.6% | 23.4% | 75.8% | 8.3% |  |  |  |  |  |  |  |  |  | 
9 | CC1=CC(=O)/C(=C(/C)NCc2ccccc2)C(=O)O1 | 65.5% | 20.1% | 70.8% | 45% |  | 84% | 81% | 22.8% | 39.3% | 85.9% |  | 79.6% |  | 
10 | CC1=CC(=O)/C(=C(/C)Nc2ccccc2Cl)C(=O)O1 | 88.3% | 54.5% | 85.2% | 32.9% |  |  |  |  |  |  |  |  |  | 
11 | CC(=O)C1C(=O)C=C(C)OC1=O (stereo not drawn) [DEHYDROACETIC ACID] | 87.6% | 36.7% | 82.7% | 34.6% | 41% |  |  | -41.2% | -67.7% | 7.6% | 8% | 40.7% | 41% | 68%
12 | COC(=O)CN/C(C)=C1\C(=O)C=C(C)OC1=O | 69.1% | -15.3% | 59.3% | 7% | 44% | 42% | 34% | 33.3% | 43.3% | 41.7% | 33% | 34.3% |  | 
13 | COC(=O)[C@@H](N/C(C)=C1\C(=O)C=C(C)OC1=O)C(C)C | 80.8% | -6.4% | 70.5% | 17.2% |  | 68% | 65% | -47.4% | -45.7% | 67.7% |  | 65.3% | 46% | 46%
14 | CC1=CC(=O)/C(=C(/C)NNc2ccccc2)C(=O)O1 | 19.2% | 29.5% | 27.2% | -26.5% |  |  |  |  |  |  |  |  |  | 
15 | CC1=CC(=O)/C(=C(/C)Nc2cc(Cl)c([N+](=O)[O-])cc2O)C(=O)O1 | 81.4% | 21.8% | 64.4% | 4.3% |  |  |  | -20.3% | -24% | 43.7% |  | 32% | 20% | 24%
16 | CC1=CC(=O)/C(=C(/C)Nc2ccccc2O)C(=O)O1 | 69.3% | 7.8% | 73.7% | 39.9% |  |  |  |  |  |  |  |  |  | 
17 | CCCCN/C(C)=C1\C(=O)C=C(C)OC1=O | 44% | -10.4% | 79.7% | 48.3% |  |  |  |  |  |  |  |  |  | 
